Source: paper PMC9638899 (Nucleic Acids Research, 2022)
Several values for one entry are separate records, joined by “and”; a condition that tells them apart may be missing. Identical values can stand only once.

How the values were obtained:
Sis0455 [1] = assay: ITC binding of cA4 to Sis0455 wild type; parameters: species or system Sulfolobus islandicus
Sis0455-S11G = assay: ITC binding of cA4 to Sis0455-S11G; parameters: species or system Sulfolobus islandicus
Sis0455-K106G [2] = assay: ITC binding of cA4 to Sis0455-K106G; parameters: species or system Sulfolobus islandicus; conditions: 25°C, K106G mutant
In short: (§1)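 His-tagged Sis0455 mutants (site-directed) were expressed in E. coli BL21 pRARE and purified. Protein and cA4 were dialysed into 50 mM HEPES pH 8.0, 300 mM KCl. cA4 (~50 or 100 μM, syringe) was titrated into protein (~5 or 10 μM) at 25°C: one 0.4 μl injection, then 19 × 2 μl, 150 s apart, 750 rpm. cA4-into-buffer controls were run. Normalised heats were fitted to a single-site model.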

Sis0455-R105G [3] = assay: ITC binding of cA4 to Sis0455-R105G; parameters: species or system Sulfolobus islandicus; conditions: 25°C, R105G mutant
In short: as §1

Sis0455 D75G = assay: ITC binding of cA4 to Sis0455 D75G; parameters: species or system Sulfolobus islandicus; conditions: 25°C, D75G mutant
In short: as §1

Sis0455 T10G [4] = assay: ITC binding of cA4 to Sis0455 T10G; parameters: species or system Sulfolobus islandicus; conditions: 25°C, T10G mutant
In short: as §1

Sis0455 E17G/T37G = assay: ITC binding of cA4 to Sis0455 E17G/T37G; parameters: species or system Sulfolobus islandicus; conditions: 25°C, E17G/T37G mutant
In short: as §1

Sis0455 N138G [5] = assay: ITC binding of cA4 to Sis0455 N138G; parameters: species or system Sulfolobus islandicus; conditions: 25°C, N138G mutant
In short: as §1

Sis0455 E41G/R134G = assay: ITC binding of cA4 to Sis0455 E41G/R134G; parameters: species or system Sulfolobus islandicus; conditions: 25°C, E41G/R134G mutant
In short: as §1

Sis0455 Q130G/Y133G [6] = assay: ITC binding of cA4 to Sis0455 Q130G/Y133G; parameters: species or system Sulfolobus islandicus; conditions: 25°C, Q130G/Y133G mutant
In short: as §1

Sis0811 [7] = assay: Binding of cA4 to Sis0811; parameters: species or system Sulfolobus islandicus; conditions: Sis0811 versus SisCsx1
SisCsx1 [8] = assay: Binding of cA4 to SisCsx1; parameters: species or system Sulfolobus islandicus; conditions: SisCsx1 versus Sis0455
Sis0455 [9] = assay: cA4 cleavage activity assay and time course, LC ESI-MS, Sis0455; type: biochemical, Sulfolobus islandicus; conditions: time course, 40 μM cA4, 2 μM enzyme, 70°C
Sis0811 [10] = assay: cA4 cleavage time course, LC ESI-MS, Sis0811; type: biochemical, Sulfolobus islandicus; conditions: 70°C
Sis0455-K106G [11] = assay: cA4 cleavage activity assay, LC ESI-MS, Sis0455-K106G; type: biochemical, Sulfolobus islandicus; conditions: 40 μM cA4, 2 μM enzyme, 70°C, one hour
In short: (§2)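 Each 50 μl reaction held 40 μM cA4 and 2 μM His-tagged Sis0455 variant (E. coli-expressed) in 20 mM Tris pH 8.0, 100 mM NaCl, 1 mM EDTA, for 1 h at 70°C. A no-enzyme control was included. Reactions were stopped at 4°C, phenol-extracted, dried and taken up in 8.6 mM TEA pH 8.3. Products were separated on C18 reverse-phase UPLC (TEA/acetonitrile gradient, 30°C) and read by negative-ion ESI-MS. Runs were at least duplicates.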

Sis0455-R105G [12] = assay: cA4 cleavage activity assay, LC ESI-MS, Sis0455-R105G; type: biochemical, Sulfolobus islandicus; conditions: 40 μM cA4, 2 μM enzyme, 70°C, one hour
In short: as §2

Sis0455 T10G [13] = assay: cA4 cleavage activity assay, LC ESI-MS, Sis0455 T10 glycine substitution; type: biochemical, Sulfolobus islandicus; conditions: 40 μM cA4, 2 μM enzyme, 70°C, one hour, T10 substituted by glycine
In short: as §2

[14] = tested on: Sis0455 E17/E37 glycine substitution; assay: cA4 cleavage activity assay, LC ESI-MS, Sis0455 E17/E37 glycine substitution; type: biochemical, Sulfolobus islandicus; conditions: 40 μM cA4, 2 μM enzyme, 70°C, one hour, E17/E37 substituted by glycine
In short: as §2

Sis0455 N138G [15] = assay: cA4 cleavage activity assay, LC ESI-MS, Sis0455 N138G; type: biochemical, Sulfolobus islandicus; conditions: 40 μM cA4, 2 μM enzyme, 70°C, one hour
In short: as §2

Sis0455 Q130G/Y133G [16] = assay: cA4 cleavage activity assay, LC ESI-MS, Sis0455 Q130G/Y133G; type: biochemical, Sulfolobus islandicus; conditions: 40 μM cA4, 2 μM enzyme, 70°C, one hour
In short: as §2

Sis0455-E41G/R134G = assay: cA4 cleavage activity assay, LC ESI-MS, Sis0455-E41G/R134G; type: biochemical, Sulfolobus islandicus; conditions: 40 μM cA4, 2 μM enzyme, 70°C, one hour
In short: as §2

SisCsx1 [17] = conditions: cited from earlier work
Sso2081 = Sso2081 versus Sso1393; cited from earlier work

Kd (Sis0455 [1]; ITC, 25°C, wild type Sis0455): 2.2 nM and 2 nM
higher affinity for cA4 of Sis0455 than Sis0811 (Sis0455 [1]; Sis0455 versus Sis0811 (ref 37)): 5 fold
Kd (Sis0455-S11G; ITC, 25°C, S11G variant): 19.5 nM
decrease in the binding affinity (Sis0455-S11G; S11G variant versus wild type Sis0455): ~10 fold
Kd (Sis0455-K106G [2]): 4100 nM
cA4 binding (Sis0455-R105G [3]): abolished cA4 binding
cA4 binding (Sis0455 D75G): abolished cA4 binding
Kd (Sis0455 T10G [4]): 35.3 nM
Kd (Sis0455 E17G/T37G): 3.5 nM
Kd (Sis0455 N138G [5]): 10.5 nM
Kd (Sis0455 E41G/R134G): 1.9 nM
Kd (Sis0455 Q130G/Y133G [6]): 2600 nM
affinity higher than that of SisCsx1 (Sis0811 [7]): 2 fold
affinity for cA4 lower than Sis0455 (SisCsx1 [8]): 10 fold
Substance: Cyclic tetraadenylate [cA4]
time to fully degrade cA4 producing 100% P1 product (Sis0455 [9]): 50 min
time to cleave the second phosphodiester bond converting all the linear product in the P1 dinucleotide (Sis0811 [10]; Sis0811): 30 min
time to fully degrade cA4 producing 100% P1 product (Sis0811 [10]; Sis0811): 50 min
time to convert almost 100% of the cyclic molecule in the P3 linear product (Sis0811 [10]; Sis0811, first phosphodiester): 20 min
cA4 cleavage activity (Sis0455-K106G [11]): abolished the cleavage activity
cA4 cleavage activity (Sis0455-R105G [12]): abrogated the nuclease activity
cA4 cleavage activity (Sis0455 T10G [13]): did not affect catalysis
cA4 cleavage activity [14]: did not affect catalysis
cA4 cleavage activity (Sis0455 N138G [15]): did not affect catalysis
cA4 cleavage activity (Sis0455 Q130G/Y133G [16]): did not affect catalysis
cA4 cleavage activity (Sis0455-E41G/R134G): showed cA4 as major specie
Kd (SisCsx1 [17]): 20 nM
cA4 processing faster than Sso1393 (Sso2081): 10 fold
